# From paper PMC3123137 (Journal of immunology (Baltimore, Md. : 1950), 2011)
# Entries after “also recorded” stand apart in the source; their conditions may differ. Bridge positions count the residues as written; N and C are the ends. Ends that are not written are not given here.
# B1: decay accelerating factor (CD55): AP regulator immobilized on surfaces (protein, UniProt P08174 35-353, looked up)
# Complement decay-accelerating …: DCGLPPDVPNAQPALEGRTSFPEDTVITYKCEESFVKIPGEKDSVICLKGSQWSDIEEFCNRSCEVPTRLNSASLKQPYITQNYFPVGTVVEYECRPGYRREPSLSPKLTCLQNLKWSTAVEFCKKKSCPNPGEIRNGQIDVPGGILFGATISFSCNTGYKLFGSTSSFCLISGSSVQWSDPLPECREIYCPAPPQIDNGIIQGERDHYGYRQSVTYACNKGFTMIGEHSIYCTVNNDEGEWSGPPPECRGKSLTSKVPPTVQKPTTVNVPTTEVSPTSQKTTTKTTTPNAQATRSTPVSRTTKHFHETTPNKGSGTTS
# modifications: immobilized on surfaces
# Experiments:
# sheep erythrocytes = test: Hemolytic assay; assay type: cell-based
# In short: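 Sheep erythrocytes washed in VBS–5 mM Mg2+/EGTA; cell amount set by water-lysis titration to give OD405 ~1. Serially diluted test compound or anti-factor H SCR19–20 mAb mixed with cells and human lepirudin plasma (1:10 in VBS–Mg2+/EGTA), 37°C, 1 h, shaking. Lysis read as supernatant OD405 after centrifugation. Run ≥3 times with different donors' plasma; means ± SD of a representative run.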
# immune cells = conditions: addition to blood, hemodialysis; ref [15]; cited from earlier work
# complement activation = conditions: cited from earlier work
# cells = conditions: soluble inhibitor or heparin-coated surface; ref [8]–[11]; cited from earlier work
# various cells = conditions: ref [11], [58], [59]; cited from earlier work
# plasma proteins = conditions: ref [56], [57]; cited from earlier work
# fH1–4 = fH1–4 (Homo sapiens, UniProt P08603); test: Monoclonal phage ELISA, N-terminal fragment; assay type: binding; conditions: phage clone; coated wells, 1 h room temperature, anti-M13 HRP/ABTS
# In short: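 Wells were coated overnight at 4°C with recombinant factor H SCR1–4 (5 μg/ml in PBS), with BSA wells in parallel, then blocked with 5% milk in PBST for 1 h. Amplified single third-round plaques were bound for 1 h at RT and washed six times with PBST. Detection used HRP anti-M13 mAb with ABTS. An unrelated cyclic-peptide phage served as control, and C3b as negative control.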
# [1] = test system: factor H cofactor activity; test: Factor H cofactor activity assay; assay type: biochemical, human; conditions: peptide expressed as fusion protein with phage PIII domain (Supplemental Fig. 2)
# [2] = test system: alternative pathway of complement; test: Inhibition of biomaterial-induced AP activation by immobilized peptide; assay type: biochemical, human
# factor H [3] = biological target: T1, factor H (Homo sapiens, UniProt P08603); test: ELISA, binding of purified factor H to immobilized peptide; conditions: summary statement
# In short: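 Streptavidin (10 μg/ml in PBS) was coated overnight at 4°C and blocked with 2% BSA in PBS. Biotinylated test peptide or biotinylated linear compstatin control was added at 10 μg/ml for 30 min at RT. Purified human factor H was serially diluted in PBS from 2.5 μg/ml and bound for 1 h. Detection used goat anti-human factor H pAb, then HRP anti-goat IgG. Means ± SD, representative of three experiments.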
# factor H [4] = biological target: T1, factor H; test: Factor H capture from lepirudin plasma by immobilized peptide; assay type: binding; conditions: no streptavidin-biotin conjugation
# T1 sequence (P08603 19-1231): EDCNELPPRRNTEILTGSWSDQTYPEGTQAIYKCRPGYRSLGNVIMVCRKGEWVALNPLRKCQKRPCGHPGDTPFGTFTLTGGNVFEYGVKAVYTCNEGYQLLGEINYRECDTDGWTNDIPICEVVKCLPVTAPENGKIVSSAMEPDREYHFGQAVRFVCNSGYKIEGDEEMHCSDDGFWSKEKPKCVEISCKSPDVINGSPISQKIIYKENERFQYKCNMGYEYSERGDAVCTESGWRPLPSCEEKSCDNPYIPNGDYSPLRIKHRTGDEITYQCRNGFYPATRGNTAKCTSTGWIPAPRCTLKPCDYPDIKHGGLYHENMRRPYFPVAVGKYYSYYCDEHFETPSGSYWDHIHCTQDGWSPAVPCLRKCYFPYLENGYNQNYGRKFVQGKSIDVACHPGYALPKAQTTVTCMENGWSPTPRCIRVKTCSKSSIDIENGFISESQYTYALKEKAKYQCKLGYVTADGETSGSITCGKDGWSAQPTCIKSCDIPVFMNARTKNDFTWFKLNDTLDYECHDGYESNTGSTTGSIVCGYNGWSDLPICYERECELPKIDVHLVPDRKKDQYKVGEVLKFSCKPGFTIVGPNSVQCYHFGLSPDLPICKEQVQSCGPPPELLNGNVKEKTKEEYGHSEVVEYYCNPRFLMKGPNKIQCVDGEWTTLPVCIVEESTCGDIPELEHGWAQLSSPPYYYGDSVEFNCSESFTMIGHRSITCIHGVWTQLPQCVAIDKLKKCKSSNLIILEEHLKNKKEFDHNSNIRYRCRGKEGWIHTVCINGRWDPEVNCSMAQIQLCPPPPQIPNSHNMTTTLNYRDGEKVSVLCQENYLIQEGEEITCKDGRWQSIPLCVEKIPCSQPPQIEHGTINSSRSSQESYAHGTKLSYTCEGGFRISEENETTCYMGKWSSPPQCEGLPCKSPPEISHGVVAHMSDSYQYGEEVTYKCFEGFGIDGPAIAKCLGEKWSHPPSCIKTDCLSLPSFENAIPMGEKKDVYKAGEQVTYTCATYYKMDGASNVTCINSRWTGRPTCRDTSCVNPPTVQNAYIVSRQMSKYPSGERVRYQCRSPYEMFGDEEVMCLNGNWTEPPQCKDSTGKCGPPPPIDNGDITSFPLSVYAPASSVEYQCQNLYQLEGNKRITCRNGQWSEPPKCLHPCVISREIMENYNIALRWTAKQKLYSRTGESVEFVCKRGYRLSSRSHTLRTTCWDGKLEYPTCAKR
# Chain of fH1–4 (P08603 19-264): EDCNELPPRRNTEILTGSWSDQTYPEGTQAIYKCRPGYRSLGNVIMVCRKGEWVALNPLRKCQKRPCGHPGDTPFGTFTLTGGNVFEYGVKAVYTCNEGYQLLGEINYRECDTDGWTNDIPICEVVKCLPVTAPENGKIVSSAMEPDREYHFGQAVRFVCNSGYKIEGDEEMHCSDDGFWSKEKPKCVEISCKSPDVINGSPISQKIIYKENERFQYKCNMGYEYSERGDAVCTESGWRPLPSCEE
molecule,measurement,setting,value
ASSGMCFTKKTVLC (disulfide 6-14 (inferred)) [4A1],Effect on hemolytic assay as phage PIII fusion protein,sheep erythrocytes; peptide expressed as fusion protein with phage PIII domain (Supplemental Fig. 2),affected
compstatin,Activation of immune cells and expression of pro-coagulative factors,immune cells,subsequent activation of immune cells and the expression of pro-coagulative factors
same,Filter-induced complement response,"complement activation; addition to blood, hemodialysis, ref [15]",inhibited filter-induced complement response
same,Biomaterial-induced activation and surface adhesion of cells,cells,inhibition of complement activation largely attenuates biomaterial-induced activation and surface adhesion of cells
heparin,Activation of cells,various cells,induces activation of various cells
same,Plasma protein binding specificity,plasma proteins,broad binding specificity for plasma proteins
same,Dependence of inhibition on factor H capturing,"complement activation; heparin coating, ref [55]",independent of factor H capturing by heparin
same,Biomaterial-induced complement activation,"complement activation; highly concentrated heparin coating, ref [14], [53]–[55]",inhibited biomaterial-induced complement activation
same,Complement activation at low concentrations in the fluid phase,"complement activation; ref [14], [60]",may actually enhance complement activation at low concentrations in the fluid phase
same,Biomaterial-induced activation and surface adhesion of cells,cells,inhibition of complement activation largely attenuates biomaterial-induced activation and surface adhesion of cells
ASSYDVGYSHDCRF [5-2C6],Binding to fH1–4 (N-terminal regulatory region),fH1–4,bound to the N-terminal regulatory region of factor H
same,Effect on cofactor assay as phage PIII fusion protein,[1],affected
ASSSRCTYDHWCSH (disulfide 6-12 (inferred)) [5C6],Inhibition of biomaterial-induced complement activation in undiluted plasma,"[2]; immobilized on model biomaterial surface, undiluted lepirudin plasma",substantial inhibition of biomaterial-induced complement activation
same,"Inhibition of complement, peptide coated directly onto polystyrene","[2]; peptide coated directly, no streptavidin-biotin conjugation",Neither factor H binding nor inhibition of complement was seen
same,Factor H-capturing activity,factor H [3],high factor H-capturing activity while retaining its functional integrity; also recorded: able to capture factor H at high activity without interfering with its regulatory activity
same,Lysis of sheep erythrocytes,"sheep erythrocytes; 5C6 up to 40 μM, lepirudin plasma 1:10 in VBS–Mg2+/EGTA, 37°C, 1 h, OD405",No lysis
same,Interference with factor H cell-surface binding / surface recognition,"sheep erythrocytes; soluble 5C6 peptide, hemolytic assay (conclusion)",does not interfere with the cofactor activity or cell-surface binding properties of factor H; also recorded: did not interfere with the surface recognition properties of factor H
same,"Factor H binding, peptide coated directly onto polystyrene",factor H [4],Neither factor H binding nor inhibition of complement was seen
B1,Biomaterial-induced complement after immobilization of AP regulators,"complement activation; immobilized regulator, ref [39]–[41]",attenuated biomaterial-induced complement
